Shown are actives, neighbours in structure and some others; about 2.3% of the full set was active somewhere.
PfHsp90 set2 – reduces growth (ATP signal) of yeast expressing P. falciparum Hsp90 | inhibition, % at 9.4 µM | 310,000 tested, 0.32% active | S. cerevisiae expressing PfHsp90, BacTiter-Glo ATP, 48 h; yeast lacking PDR1 and PDR3 efflux regulators;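 active = every replicate shows inhibition above about 80%, whatever the replicate mean, limit read from the data; inconclusive = mean inhibition reaches the set limit but some replicate falls short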;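 note: 0% = DMSO neutral controls and 100% = 20 µM radicicol positive controls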
Rtt109 Vps75 – blocks Candida albicans Rtt109/Vps75 acetyltransferase activity | Q5AAJ8 | purified Rtt109/Vps75, ThioGlo CoA-SH fluorescence, 4 h | inhibition, % at 34.9 µM | 330,000 tested, 0.16% active;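 active = inhibition of at least 50% in every replicate; inconclusive = best replicate reaches 50% inhibition but some replicates fall short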
Target sequence (Q5AAJ8 whole entry, looked up): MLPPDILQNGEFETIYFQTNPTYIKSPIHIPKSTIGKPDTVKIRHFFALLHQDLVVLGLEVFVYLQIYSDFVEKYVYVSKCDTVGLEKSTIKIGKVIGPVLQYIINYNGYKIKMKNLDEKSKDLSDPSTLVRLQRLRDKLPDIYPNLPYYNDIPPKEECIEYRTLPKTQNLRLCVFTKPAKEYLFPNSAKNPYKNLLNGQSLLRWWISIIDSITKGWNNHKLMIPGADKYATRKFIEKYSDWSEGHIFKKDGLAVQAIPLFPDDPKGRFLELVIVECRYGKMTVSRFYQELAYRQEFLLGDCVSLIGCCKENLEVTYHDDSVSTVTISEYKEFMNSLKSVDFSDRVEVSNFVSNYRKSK
N-glyco inh – blocks N-linked glycosylation in D54 reporter cells; D54 ERlucT glycosylation luciferase reporter, 24 h; percent of 100 nM tunicamycin response; reporter increase, % at 12.5 µM; 360,000 tested, 0.23% active;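 active = mean luciferase reporter signal, scaled so untreated is 0 and the glycosylation-blocking control 100, at or above a set limit in every replicate; inconclusive = mean reaches the limit but not every replicate does; inactive = mean below the limit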;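 note: luciferase carries N-glycosylation sites so blocking glycosylation raises the light; 0% = median of neutral control wells and 100% = median of 100 nM tunicamycin wells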
PAX8 inh HTS – inhibitors of PAX8 transcriptional activity in RMG-I cells. 360,000 tested, 1.2% active. RMG-I TPO-luciferase reporter, SteadyGlo, 24 h. inhibition, % at 12.6 µM;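 active = mean replicate inhibition at least 60% with every replicate also reaching 60%; inconclusive = only one of the two criteria is met; inactive = mean below 60% and not all replicates reaching 60%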;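 note: luciferase light reporting Pax8 driven TPO promoter activity; plate controls were median of neutral control wells for no effect and mitoxantrone controls for full effect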
Arr AP2 block – inhibitors of human beta-arrestin and AP2 interaction; 340,000 tested, 0.31% active; inhibition, % at 10 µM; AID 504490; FITC-arrestin peptide / GST-AP2 beads, flow cytometry; AP2 beta2 appendage carries R879A mutation;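 active = inhibition above a set limit, near 3 SD of compounds lacking own fluorescence, cut at about 54% in these data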;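 note: plate controls were DMSO wells for no effect and 5 µM unlabelled arrestin peptide for full effect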
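Material – AP2 appendage R879A on GSH beads · Buffer or medium – PBS with 0.05% Tween 20 and 0.1% BSA · Probe or stimulus – fluorescein-tagged arrestin peptide at 50 nM final · Incubation – compound with beads 12 min RT, then probe 1 h RT · Detection – high-throughput flow cytometry of beads, ex 488, em 535 nm · Evaluation – percent response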
HIV Env fusion – HIV envelope-mediated fusion inhibition | inhibition, % at 12.3 µM | AID 651610 | HeLa-JRFL Env/CEM21 cell fusion, luciferase | 360,000 tested, 1.1% active;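 active = mean replicate inhibition score of at least 50 and every replicate individually at or above 50; inconclusive = only one of the two criteria met; inactive = mean below 50 and not all replicates reaching 50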;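 note: 0% = plate neutral controls and 100% = maraviroc near 300 nM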
* hit, by the source's call; i = inactive; u = inconclusive; x = no result given; + = active, no number; ! = a repeat was not active; [ ] = another dose, or the depositor's remark.

SMILES	PfHsp90 set2	Rtt109 Vps75	N-glyco inh	PAX8 inh HTS	Arr AP2 block	HIV Env fusion
[O-]c1ccccc1-[n+]1c(-c2ccccc2)cc(-c2ccccc2)cc1-c1ccccc1	5	-2	7	90*	-2	-6
C=C1C(=O)O[C@@H]2C[C@@H](C)[C@@H]3C4OC4C(=O)[C@@]3(C)[C@@H](O)[C@H]12 (stereo not given in full)	10	7	-11	104*	9	-341
COC(=O)[C@@H]1[C@@H](CO)[C@@H]2Cn3c(ccc(-c4cccnc4)c3=O)[C@H]1N2S(=O)(=O)c1ccccc1F	x	x	x	-4	x	x
CCNC(=O)[C@H]1O[C@@H](n2cnc3c(N)ncnc32)[C@H](O)[C@@H]1O	-5	0	3	-6	5	-2
O=C(Cc1cccnc1)N1CCCCN2[C@H](C1)[C@@H](c1ccc(C#CC3(O)CCCC3)cc1)[C@@H]2CO	x	x	x	25	x	x
CCCCCCCCn1sccc1=O	+	-2	6	x	x	x
NNc1n[nH]c(=S)n1N	1	139*	2	-2	19	-4
COC(=O)C1CN(C#N)N(c2ccc(Cl)cc2)C12c1ccccc1-c1ccccc12 (stereo not given)	96*	-2	-19	x	2	x
C=C1C(=O)OC2CC(C)C3C=CC(=O)C3(C)C(O)C12 (stereo not given)	-16	3	-18	x	28	x
COc1cc2c(cc1/C=C/[N+](=O)[O-])OCO2	106*	-2	25	37	17	-73
CCOC(=O)[C@]12Cc3ccccc3[C@H]1N(C(C)C)C(=O)c1ccccc12	x	x	x	-15	x	-13
O=C(Cc1ccccn1)N1CCCCN2[C@@H](CO)[C@@H](c3ccc(Br)cc3)[C@@H]2C1	x	x	x	-9	x	x
CC(=O)Nc1ccc(C=C2C(=O)NC(=O)NC2=O)cc1	4	4	3	-24	19	63*
N#Cc1ccc(-c2ccc([C@@H]3[C@H](CO)N4CCCCN(C(=O)Cc5ccccc5)C[C@@H]34)cc2)cc1	x	x	x	-2	x	x
N#Cc1cccc(-c2ccc([C@@H]3[C@H]4CN(C(=O)Cc5ccccc5)CCCCN4[C@H]3CO)cc2)c1	x	x	x	29	x	x
CCOc1ccc(-c2cc(C)[n+](CCN3CCOCC3)c(-c3ccc(OCC)cc3)c2)cc1	6	-20	-1	98*	-8	8
CC1=CC2OC3CC4OC(=O)C=CC=CC(C(C)O)OCC(O)C5(C)OC5C(=O)OCC2(CC1O)C4(C)C31CO1 (stereo not given)	-13	5	-17	102*	24	73*
O=C(Cc1ccncc1)N1CCCCN2[C@@H](CO)[C@@H](c3ccc(C#Cc4ccccc4F)cc3)[C@@H]2C1	x	x	x	-4	x	x
CCOC(=O)[C@@H]1[C@@H]2NC(=S)N(C)[C@@]1(C)Oc1ccccc12	x	x	x	7	x	-22[16.7 µM]
C=C1C(=O)O[C@H]2C[C@@H](C)[C@@H]3C=CC(=O)[C@@]3(C)C[C@H]12	x	x	x	108*	x	-193
C[C@H]1CN([C@@H](C)CO)C(=O)CCCn2cc(nn2)CO[C@@H]1CN(C)C(=O)Oc1ccc2ccccc2c1	x	x	x	x	x	-8[16.7 µM]
CC1CC(C)(O)CC(C(O)CC2CC(=O)NC(=O)C2)C1=O (stereo not given)	1	3	-19	123*	26	98*
CC=CC(C)=CC(C)C(=O)CC(O)CC1CC(=O)NC(=O)C1 (stereo not given)	x	x	-7	14	x	24
Cc1cc(C)nc(N2Cc3ccccc3C2=N)n1	16	14	37*	-12	-6	-60
CCc1ccc(N2C(=O)NC(=O)C(CCc3ccncc3)(CCc3ccncc3)C2=O)cc1	6	-2	3	15	-10	9
SMILES	PfHsp90 set2	Rtt109 Vps75	N-glyco inh	PAX8 inh HTS	Arr AP2 block	HIV Env fusion
CCOC(=O)[C@]12Cc3c(cc(OC)c(OC)c3OC)[C@H]1N(C1CCCCC1)C(=O)c1ccccc12	x	x	x	89*	x	4
O=C1NC(=O)C2(Cc3ccccc3N3CCCC32)C(=O)N1 (stereo not given)	4	-23	0	x	0	61*
COc1ccc(CC2C(=O)NC(C)C(=O)N(C)C3C(=O)N(C)C(Cc4ccc(O)c(c4)Oc4ccc(cc4)C3O)C(=O)NC(C)C(=O)NC(C)C(=O)N2C)cc1 (stereo not given)	-16	-3	-18	110*	-12	70*
COC(=O)C1=C(c2cccc(OCc3ccccc3)c2)C[C@@H]2CC[C@H]1N2C(=O)NCc1cc(C)oc1C(F)(F)F	22	-3	-7	63*	20	5
CN1CCN(c2ccc([N+](=O)[O-])c3no[n+]([O-])c23)CC1	-263	-2	-19	88*	-13	-256
CC(C)c1ccc(C(c2c(O)c3ccccc3oc2=O)c2c(O)c3ccccc3oc2=O)cc1	x	x	0	-5	x	8
O=C(Cc1cccnc1)N1CCCCN2[C@H](CO)[C@@H](c3ccc(C#CC4CC4)cc3)[C@H]2C1	x	x	x	17	x	x
CC1CCC/C=C/C2CC(O)CC2C(O)/C=C/C(=O)O1 (stereo not given)	26	-3	-4	127*	7	107*
CCOC(=O)[C@]12Cc3ccc(C)cc3[C@H]1N(C1CCCCC1)C(=O)c1cc(OC)ccc12	x	x	x	101*	x	-15
COCC(=O)N1[C@@H]2Cn3c(ccc(C4=CCCC4)c3=O)[C@H]1[C@@H](C(=O)OC)[C@@H]2CO	x	x	x	-1	x	x
c1ccc(Cn2ccnc2)cc1	7	-2	3	-3	-2	x
Cc1cccc(S(=O)(=O)N2[C@@H]3c4ccc(-c5ccc(F)cc5)c(=O)n4C[C@H]2[C@H](CO)[C@H]3C(=O)O)c1	x	x	x	x	x	-2[16.7 µM]
CC1CCOC(=O)C=CC=CC(=O)OC2CC3OC4C5OC5(C)C(O)CC4(COC(=O)C1O)C2(C)C31CO1 (stereo not given)	-8	3	-18	104*	-19	59*
O=C(Cc1ccccn1)N1CC2(C1)[C@H](c1ccccc1)[C@H](CO)N2Cc1ccccn1	x	x	x	-5	x	x
O=C(Cc1ccccn1)N1CCCCN2[C@H](CO)[C@@H](c3ccc(-c4ccc(F)cc4)cc3)[C@H]2C1	x	x	x	0	x	x
Brc1ccc(-[n+]2c(-c3ccccc3)cc(-c3ccccc3)cc2-c2ccccc2)cc1	22	10	11	98*	2	24
COC(=O)C1=C(C)NC(C)=C(C(=O)OC)C1c1ccccc1[N+](=O)[O-]	-3	134*!	-2	-22	16	-5
CCOC(=O)[C@]12Cc3cc(Cl)ccc3[C@H]1N(C1CCCCC1)C(=O)c1cc(OC)ccc12	x	x	x	105*	x	u
CN1CCC(N(C)c2ncnc3ccc(Br)cc23)CC1	0	-5	-5	x	9	x
COC(=O)C1=C(c2ccc(OCc3ccccc3)cc2)C[C@@H]2CC[C@H]1N2C(=O)NCc1ccc([N+](=O)[O-])cc1	-1	6	-6	68*	-3	-69
CC1CCC(C(C)C)C(OC(=O)Cn2c(COc3ccccc3)[n+](C)c3ccccc32)C1 (stereo not given)	-17	u	10	91*	38	78*

Bioassay records deposited in PubChem by several laboratories.
